Published values from different studies.
Compare with care: the assays were run in different laboratories.
EGFR T790M: Epidermal growth factor receptor (EGFR, Homo sapiens, UniProt P00533, T790M)
EGFR L858R/T790M: Epidermal growth factor receptor (EGFR, Homo sapiens, UniProt P00533, L858R/T790M)
EGFR del747-752/P753S: Epidermal growth factor receptor (EGFR, Homo sapiens, UniProt P00533, del747-752/P753S)
EGFR del747-750/T751S: Epidermal growth factor receptor (EGFR, Homo sapiens, UniProt P00533, del747-750/T751S)
EGFR G719C: Epidermal growth factor receptor (EGFR, Homo sapiens, UniProt P00533, G719C)
EGFR del752-759: Epidermal growth factor receptor (EGFR, Homo sapiens, UniProt P00533, del752-759)
EGFR A750P/del747-749: Epidermal growth factor receptor (EGFR, Homo sapiens, UniProt P00533, A750P/del747-749)
EGFR L861Q: Epidermal growth factor receptor (EGFR, Homo sapiens, UniProt P00533, L861Q)
EGFR: Epidermal growth factor receptor (EGFR, Homo sapiens, UniProt P00533)
EGFR del746-750: Epidermal growth factor receptor (EGFR, Homo sapiens, UniProt P00533, del746-750)

CO[C@@H](C)c1c(Nc2ccc([C@H](N(C)C(=O)C3CCS(=O)(=O)CC3)C(F)(F)F)cc2)cnc2cc(Cl)nn12
remaining binding (EGFR T790M; cell-free assay, competition with immobilised ligand; 1 µM): 90%

COc1cnc(Nc2cccc(S(N)(=O)=O)c2)nc1N1CCN(c2ccccc2)CC1
remaining binding (EGFR T790M; binding, competition with immobilised ligand; 1 µM): 72%

CC1CCCN1c1nccc(-c2cnn3ncccc23)n1 (stereo not shown)
remaining binding (EGFR L858R/T790M; binding; 1 µM): 100%

Cc1noc([C@H]2C[C@@H](c3ccc(C(F)(F)F)cc3)CN(C(=O)N3CCS(=O)(=O)C3)C2)n1
remaining binding (EGFR del747-752/P753S; cell-free assay, competition with immobilised ligand; 1 µM): 78%

c1cncc(-c2cccc(Nc3nccc(NC4CCCCC4)n3)c2)c1
remaining binding (Epidermal growth factor receptor (EGFR, Homo sapiens, UniProt P00533, G719S); binding, competition with immobilised ligand; 10 µM): 68%

O=C1NC(c2ccccn2)Sc2ccccc21 (stereo not shown)
remaining binding (EGFR del747-750/T751S; cell-free assay, competition with immobilised ligand; 1 µM): 68%

CN(C)c1nccc(-c2cnn3ncccc23)n1
remaining binding (EGFR G719C; binding; 1 µM): 100%

CCS(=O)(=O)c1cc2cc(C[C@@](O)(CC(C)(C)c3ccc(F)cc3C(N)=O)C(F)(F)F)[nH]c2cn1
remaining binding (EGFR del747-750/T751S; cell-free assay, competition with immobilised ligand; 1 µM): 93%

CN(C)c1ncc(F)c(-c2cnn3ncccc23)n1
remaining binding (EGFR L858R/T790M; binding; 1 µM): 74%

Nc1ncc2c(n1)-c1c([nH]c3ccc(C#CC4CC4)cc13)CCCC2
remaining binding (EGFR del752-759; binding, competition with immobilised ligand; 1 µM): 100%

CCN1CCN(Cc2ccc(C(=O)Nc3ccc(C)c(Oc4ccc5c(c4)CC(=O)N5)c3)cc2C(F)(F)F)CC1
remaining binding (EGFR A750P/del747-749; binding, competition with immobilised ligand; 1 µM): 100%

O=C(NCCCN1CCOCC1)c1ccc(Nc2nccc(-c3cc4ccccc4s3)n2)cc1
remaining binding (EGFR G719C; binding, competition with immobilised ligand; 1 µM): 99%

Cc1c(C(=O)O)cc(-c2ccc(C3CCNCC3)cc2)c2ccc(-c3ccc(C(F)(F)F)cc3)cc12
remaining binding (EGFR L861Q; cell-free assay, competition with immobilised ligand; 1 µM): 100%

CN(CCCC(F)(F)F)c1nccc(-c2cnn3ncccc23)n1
remaining binding (EGFR del752-759; binding; 1 µM): 85%

Cn1nc(C(F)(F)F)cc1-c1cnc(N2CCc3cc(S(=O)(=O)Nc4c(F)cc(Cl)cc4F)cc(N4CCCC4=O)c32)nc1
remaining binding (EGFR del747-752/P753S; cell-free assay, competition with immobilised ligand; 1 µM): 100%

CNC(=O)[C@@H]1CC[C@@H](n2c(-c3ccc4cnccc4c3)nc3ccc(C(=O)NCc4cccc(C(N)=O)c4)cc32)C1
remaining binding (EGFR L861Q; binding, competition with immobilised ligand; 1 µM): 100%

Cc1cnc(Nc2ccc(C(=O)N3CCC(N4CCCC4)CC3)cc2)nc1-c1cc2ccccc2s1
remaining binding (EGFR del747-752/P753S; binding, competition with immobilised ligand; 1 µM): 100%

C[C@@H]1CCN(c2nccc(-c3cnn4ncccc34)n2)C1
remaining binding (EGFR; binding; 1 µM): 100%

O=C(NCCCN1CCOCC1)c1ccc(Nc2ncc(Cl)c(-c3ccc(Cl)s3)n2)cc1
remaining binding (EGFR; binding, competition with immobilised ligand; 1 µM): 89%

O=C(NC[C@@H]1[C@H]2CN(C(=O)OCc3cc(C(F)(F)F)cc(C(F)(F)F)c3)C[C@@H]12)c1ccc2[nH]nnc2c1
remaining binding (Epidermal growth factor receptor (EGFR, Homo sapiens, UniProt P00533, L858R); cell-free assay, competition with immobilised ligand; 1 µM): 100%

CN1CCN(c2ccc(Nc3nccc(-c4ccccc4)n3)cc2C(F)(F)F)CC1
remaining binding (EGFR T790M; binding; 10 µM): 77%

O=C(NCC1CCOCC1)c1n[nH]cc1NC(=O)c1c(F)cccc1F
remaining binding (EGFR del747-752/P753S; binding, competition with immobilised ligand; 1 µM): 100%

O=C(c1ccc(Nc2nccc(-c3cc4ccccc4s3)n2)cc1)N1CCC(N2CCCC2)CC1
remaining binding (EGFR del747-752/P753S; binding, competition with immobilised ligand; 1 µM): 90%

CNCc1ccccc1-c1csc([C@H](C)Nc2nc(C)nc3cc(OC)c(OC)cc23)c1
remaining binding (EGFR G719C; cell-free assay, competition with immobilised ligand; 1 µM): 85%

O=C(c1ccc(Nc2ncc(Cl)c(-c3cc4ccccc4s3)n2)cc1)N1CCC(N2CCCC2)CC1
remaining binding (EGFR del746-750; binding, competition with immobilised ligand; 1 µM): 79%

COc1ncc2cc3ccccc3nc2c1C#N
remaining binding (EGFR; cell-free assay, competition with immobilised ligand; 5 µM): 94%

O=C(c1ccc(Nc2ncc(Cl)c(-c3ccc(Cl)s3)n2)cc1)N1CCC(N2CCCC2)CC1
remaining binding (EGFR G719C; binding, competition with immobilised ligand; 1 µM): 100%

F[C@@H]1CCN(c2nccc(-c3cnn4ncccc34)n2)C1
remaining binding (EGFR; binding; 1 µM): 91%

O=C(Nc1c[nH]nc1C(=O)NC1CCNCC1)c1cc(F)cc(F)c1
remaining binding (EGFR A750P/del747-749; binding, competition with immobilised ligand; 1 µM): 80%

COc1cnc(Nc2cccc(S(N)(=O)=O)c2)nc1N1CCN(c2ccccc2)C(=O)C1
remaining binding (EGFR L861Q; binding, competition with immobilised ligand; 1 µM): 100%

COc1ccnn2ncc(-c3ccnc(N(C)C)n3)c12
remaining binding (EGFR del746-750; binding; 1 µM): 97%
